Series [1] concerns Human immunodeficiency virus 1. The series is described as follows: Antiviral activity against HIV1 3B infected in human HOS cells after 72 hrs by luminescence assay in presence of 45 mg/ml human serum albumin. In kind it is functional, organism-based. As to conditions: Human immunodeficiency virus 1, 3B. The essentials: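 HOS LTR-luciferase viral assay (1 h compound pre-incubation, virus plus compound, 72 h, 37°C, luminescence) run with human serum albumin (45 mg/ml) with or without α-acid glycoprotein (1 mg/ml). Protein-free IC50 served as baseline for fold shift.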

Series [2] concerns the target C-X-C chemokine receptor type 4 (Homo sapiens) (UniProt P61073). The series is described as follows: Inhibition of CXCR4-mediated chemotaxis in SDF1-stimulated human U937 cells treated 15 mins before SDF1 challenge measured after 2 hrs by luminescence assay relative to control. The series is classed as cell-based. As to conditions: U-937. The essentials:
(§1)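 U937 cells (endogenous CXCR4) in RPMI with 2% FCS and 10 mM HEPES, 5 × 10^6 cells/ml, preincubated 15 min with compound, then placed above a 5.0 μm filter. The lower chamber held the same compound concentration plus SDF-1. Migration ran 2 h. Migrated cells were quantified by ATP luminescence. Viability was checked under identical conditions. For mode of action, SDF-1 concentration-response curves were run at increasing compound concentrations.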

A short description of series [3]: Oral bioavailability in dog at 3 mg/kg administered as single dose after 24 hrs by liquid chromatography-mass spectroscopy. The series is classed as ADME, organism-based, Canis lupus familiaris. Conditions: in vivo.
A short description of series [4]: Volume of distribution at steady state in rat at 1 mg/kg, iv administered as single dose after 24 hrs by liquid chromatography-mass spectroscopy. Also noted: dose 1 mg/kg, route intravenous. Conditions: in vivo, read-out: Vdss. In kind it is ADME, organism-based.
In series [5] the test system is Human immunodeficiency virus 1. In words: Antiviral activity against HIV1 isolate 05-121801 assessed as inhibition of viral replication after 7 days by scintillation counting. In kind it is functional, organism-based. Conditions: Human immunodeficiency virus 1, isolate 05-121801, 168 h.
Series [6] concerns Human immunodeficiency virus 1. The series is described as follows: Antiviral activity against HIV1 isolate 05-121782 assessed as inhibition of viral replication after 7 days by scintillation counting. Conditions: Human immunodeficiency virus 1, isolate 05-121782, 168 h. The series is classed as functional, organism-based.
Series [7] can be described thus: Half life in dog at 3 mg/kg, po administered as single dose by liquid chromatography-mass spectroscopy. The series is classed as ADME, organism-based, Canis lupus familiaris. Conditions: in vivo. Also noted: dose 3 mg/kg, route oral. The essentials:
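Single oral dose of 3 mg/kg. Plasma was sampled at serial times over 24 h and measured by LC-MS/MS. Half-life was derived by pharmacokinetic analysis.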

Series [8] concerns Human immunodeficiency virus 1. In words: Antiviral activity against HIV1 isolate 05-121772 assessed as inhibition of viral replication after 7 days by scintillation counting. In kind it is functional, organism-based. Conditions: Human immunodeficiency virus 1, isolate 05-121772, 168 h.
For series [9], the system named is Human immunodeficiency virus 1. The series is described as follows: Antiviral activity against HIV1 isolate 05-121799 assessed as inhibition of viral replication after 7 days by scintillation counting. In kind it is functional, organism-based. As to conditions: Human immunodeficiency virus 1, isolate 05-121799, 168 h.
For series [10], the system named is Human immunodeficiency virus 1. The series is described as follows: Antiviral activity against HIV1 isolate 05-121802 assessed as inhibition of viral replication after 7 days by scintillation counting. The series is classed as functional, organism-based. Conditions: Human immunodeficiency virus 1, isolate 05-121802, 168 h.
Series [11] relates to Human immunodeficiency virus 1. The series is described as follows: Antiviral activity against HIV1 isolate 05-121779 assessed as inhibition of viral replication after 7 days by scintillation counting. The series is classed as functional, organism-based. Conditions: Human immunodeficiency virus 1, isolate 05-121779, 168 h.
Series [12] relates to Human immunodeficiency virus 1. The series is described as follows: Antiviral activity against HIV1 isolate 05-121783 assessed as inhibition of viral replication after 7 days by scintillation counting. The series is classed as functional, organism-based. As to conditions: Human immunodeficiency virus 1, isolate 05-121783, 168 h.
The next series concerns HOS. The series is described as follows: Cytotoxicity against human HOS cells infected with HIV1 3B after 72 hrs by celltiter glow assay. In kind it is cell-based. In general terms: ATP-based viability assays read luminescence as a measure of living cells.
Series [13] deals with Human immunodeficiency virus 1. In words: Antiviral activity against HIV1 isolate 05-121785 assessed as inhibition of viral replication after 7 days by scintillation counting. The series is classed as functional, organism-based. Conditions: Human immunodeficiency virus 1, isolate 05-121785, 168 h.
Series [14] in a line: Oral bioavailability in rat at 3 mg/kg administered as single dose after 24 hrs by liquid chromatography-mass spectroscopy. In kind it is ADME, organism-based. As to conditions: in vivo.
Series [15] deals with Human immunodeficiency virus 1. In words: Antiviral activity against HIV1 isolate 05-121794 assessed as inhibition of viral replication after 7 days by scintillation counting. In kind it is functional, organism-based. Conditions: Human immunodeficiency virus 1, isolate 05-121794, 168 h.
Series [16] has as its target C-X-C chemokine receptor type 4 (Homo sapiens) (UniProt P61073). The series is described as follows: Noncompetitive inhibition of CXCR4-mediated chemotaxis in SDF1-stimulated human U937 cells treated 15 mins before SDF1 challenge measured after 2 hrs by luminescence assay. The series is classed as cell-based. As to conditions: U-937. The method, boiled down:
as §1

The target of a further series is Cytochrome P450 2D6 (Homo sapiens, UniProt P10635). In words: Inhibition of CYP2D6 up to 30 uM. In kind it is ADME.
Cytochrome P450 2D6, sequence (P10635 whole entry): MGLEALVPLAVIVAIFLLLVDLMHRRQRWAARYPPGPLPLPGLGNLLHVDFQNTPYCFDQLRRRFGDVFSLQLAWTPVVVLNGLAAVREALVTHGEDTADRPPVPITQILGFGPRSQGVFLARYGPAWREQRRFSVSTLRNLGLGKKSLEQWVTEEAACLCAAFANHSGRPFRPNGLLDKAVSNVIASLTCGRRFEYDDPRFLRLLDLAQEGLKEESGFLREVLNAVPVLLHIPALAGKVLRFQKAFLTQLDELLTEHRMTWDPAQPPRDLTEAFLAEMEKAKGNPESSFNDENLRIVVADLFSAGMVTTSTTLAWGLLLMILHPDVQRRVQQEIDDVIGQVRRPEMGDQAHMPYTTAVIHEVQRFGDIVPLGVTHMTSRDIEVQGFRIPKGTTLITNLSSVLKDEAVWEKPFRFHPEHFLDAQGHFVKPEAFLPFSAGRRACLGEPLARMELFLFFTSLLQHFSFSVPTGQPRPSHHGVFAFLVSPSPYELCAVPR
Series [17] has as its system Human immunodeficiency virus 1. In words: Antiviral activity against HIV1 3B infected in human HOS cells after 72 hrs by luminescence assay. The series is classed as functional, organism-based. As to conditions: Human immunodeficiency virus 1, 3B. The method, boiled down: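 HOS cells express hCXCR4, hCCR5 and hCD4 plus an HIV-1 LTR-luciferase reporter. 6,000 cells/well were plated in DMEM with 2% FCS and grown overnight, then pre-incubated with compound for 1 h. Virus pre-mixed with compound was added, and cells were incubated 72 h at 37°C. Read-out was luciferase luminescence. IC50 from a four-parameter logistic fit.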

Series [18] concerns Human immunodeficiency virus 1. The series is described as follows: Antiviral activity against HIV1 3B infected in human PBMC assessed as inhibition of viral replication after 7 days by scintillation counting. In kind it is functional, organism-based. Conditions: Human immunodeficiency virus 1, 3B, 168 h. The method, boiled down: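 PHA/IL-2-stimulated donor PBMCs at 4 × 10^6 cells/ml in RPMI with 20% FCS and 10% IL-2. Cells were pre-incubated with compound for 1 h, then infected with HIV-1 IIIB pre-mixed with compound for 7 days at 37°C. Supernatant reverse transcriptase was measured with poly(rA)·oligo(dT) and [3H]dTTP for 2 h, captured on DE-81 filters, and counted.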

For series [19], the target named is C-X-C chemokine receptor type 4 (Homo sapiens) (UniProt P61073). The series is described as follows: Agonist activity at human CXCR4 expressed in HEK293 cells assessed as effect intracellular calcium level after 1 hr by FLIPR assay. In kind it is functional, cell-based. (A change in cytosolic calcium serves as a functional read-out for many receptors and channels.)
C-X-C chemokine receptor type 4 (Homo sapiens), sequence (P61073 whole entry): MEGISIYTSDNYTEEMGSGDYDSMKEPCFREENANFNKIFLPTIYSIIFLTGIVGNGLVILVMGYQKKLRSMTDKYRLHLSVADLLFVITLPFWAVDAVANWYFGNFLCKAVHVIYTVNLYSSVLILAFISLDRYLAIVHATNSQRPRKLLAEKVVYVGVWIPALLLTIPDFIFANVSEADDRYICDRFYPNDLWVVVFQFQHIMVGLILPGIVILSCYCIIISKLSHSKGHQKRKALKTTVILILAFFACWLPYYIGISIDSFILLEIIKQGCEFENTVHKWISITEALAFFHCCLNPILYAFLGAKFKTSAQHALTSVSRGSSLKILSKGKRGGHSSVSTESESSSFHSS

The target of series [20] is Angiotensin-converting enzyme (Homo sapiens, UniProt P12821). The series is described as follows: Inhibition of ACE.
Angiotensin-converting enzyme, sequence (P12821 whole entry): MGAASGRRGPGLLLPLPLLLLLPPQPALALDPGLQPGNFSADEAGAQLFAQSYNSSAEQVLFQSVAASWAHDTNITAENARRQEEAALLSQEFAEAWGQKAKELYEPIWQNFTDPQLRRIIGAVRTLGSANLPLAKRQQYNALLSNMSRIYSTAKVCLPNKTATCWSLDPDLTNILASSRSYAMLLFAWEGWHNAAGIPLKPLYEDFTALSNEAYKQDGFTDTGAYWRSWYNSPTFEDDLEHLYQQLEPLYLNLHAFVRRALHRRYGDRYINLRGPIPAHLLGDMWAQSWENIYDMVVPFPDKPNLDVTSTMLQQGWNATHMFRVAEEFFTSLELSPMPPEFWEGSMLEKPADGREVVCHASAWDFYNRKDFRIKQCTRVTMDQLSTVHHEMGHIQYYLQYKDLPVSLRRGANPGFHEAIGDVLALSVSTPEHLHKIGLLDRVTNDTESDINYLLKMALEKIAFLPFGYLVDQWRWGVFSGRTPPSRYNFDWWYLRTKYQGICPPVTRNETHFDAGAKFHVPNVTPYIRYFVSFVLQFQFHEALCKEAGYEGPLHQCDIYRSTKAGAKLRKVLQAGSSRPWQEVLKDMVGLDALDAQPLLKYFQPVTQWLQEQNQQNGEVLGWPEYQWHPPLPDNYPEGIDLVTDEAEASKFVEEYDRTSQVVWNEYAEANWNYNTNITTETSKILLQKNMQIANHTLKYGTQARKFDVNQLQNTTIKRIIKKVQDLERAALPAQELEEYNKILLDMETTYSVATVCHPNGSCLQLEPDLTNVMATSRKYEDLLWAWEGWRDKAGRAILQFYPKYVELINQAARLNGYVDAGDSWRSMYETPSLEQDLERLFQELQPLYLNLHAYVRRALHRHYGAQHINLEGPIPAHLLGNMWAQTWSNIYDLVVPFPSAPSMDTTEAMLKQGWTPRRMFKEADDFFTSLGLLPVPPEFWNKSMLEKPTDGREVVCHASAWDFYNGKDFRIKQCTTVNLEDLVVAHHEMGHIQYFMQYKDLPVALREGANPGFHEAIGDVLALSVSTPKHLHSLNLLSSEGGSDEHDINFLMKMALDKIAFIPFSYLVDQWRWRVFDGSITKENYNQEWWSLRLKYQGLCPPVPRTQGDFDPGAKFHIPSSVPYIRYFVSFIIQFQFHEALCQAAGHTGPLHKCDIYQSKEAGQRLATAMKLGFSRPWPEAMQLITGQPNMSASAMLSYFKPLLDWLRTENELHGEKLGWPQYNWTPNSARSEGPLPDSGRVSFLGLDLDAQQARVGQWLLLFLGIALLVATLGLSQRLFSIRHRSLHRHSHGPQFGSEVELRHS
A further series has as its target T1, Cytochrome P450 1A2 (Homo sapiens, UniProt P05177).
T1 sequence (P05177 whole entry): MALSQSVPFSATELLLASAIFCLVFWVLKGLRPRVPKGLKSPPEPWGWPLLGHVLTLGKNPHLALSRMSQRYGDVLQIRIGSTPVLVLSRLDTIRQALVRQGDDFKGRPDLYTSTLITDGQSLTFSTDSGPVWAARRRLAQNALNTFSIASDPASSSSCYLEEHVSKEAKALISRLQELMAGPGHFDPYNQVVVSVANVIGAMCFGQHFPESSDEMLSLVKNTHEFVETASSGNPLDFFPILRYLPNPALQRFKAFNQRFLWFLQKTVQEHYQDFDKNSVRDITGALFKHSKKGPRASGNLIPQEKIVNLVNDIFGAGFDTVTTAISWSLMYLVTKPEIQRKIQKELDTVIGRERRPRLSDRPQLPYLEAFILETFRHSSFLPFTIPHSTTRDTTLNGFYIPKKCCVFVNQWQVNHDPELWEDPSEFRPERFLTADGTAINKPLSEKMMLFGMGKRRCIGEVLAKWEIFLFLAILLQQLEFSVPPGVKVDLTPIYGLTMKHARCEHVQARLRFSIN
The series is described as follows: Inhibition of CYP1A2 up to 30 uM. The series is classed as ADME.

A short description of series [21]: Clearance in dog at 1 mg/kg, iv administered as single dose after 24 hrs by liquid chromatography-mass spectroscopy. Also noted: dose 1 mg/kg, route intravenous. The series is classed as ADME, organism-based, Canis lupus familiaris. Conditions: in vivo. The method, boiled down: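 Single intravenous dose of 1 mg/kg. Plasma was sampled at serial times over 24 h and measured by LC-MS/MS. Clearance was derived by pharmacokinetic analysis.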

Molecules are shown by their SMILES. Calls of active or inactive are those of the source. The calls are words filed in the database; no cut-off is given here.

The results in this text go back to ChEMBL document CHEMBL1240366, “Blockade of X4-tropic HIV-1 cellular entry by GSK812397, a potent noncompetitive CXCR4 receptor antagonist” (Antimicrob Agents Chemother, 2010).

In the case of `CN1CCN(c2cccc3nc(CN(C)[C@H]4CCCc5cccnc54)c(CO)n23)CC1`, the IC50 in series [1] amounted to 2.01 nM; in [5] it was 1 nM; in series [6], 1 nM; in series [8] it was 1 nM; in [9] it was 1 nM; in [10], 1 nM. For the same compound, the 50% inhibitory concentration (IC50) in series [11] was 1 nM; in [12] it was 1 nM; in the series with HOS, above 1000 nM; in [13], 1 nM; in [15], 1 nM; in series [17] it was 1.5 nM. Besides, the 50% inhibitory concentration (IC50) amounted to 4.6 nM in series [18] and 193 nM in [20]. For the same compound, in series [2], the inhibition was 109%. The bioavailability in series [3] and in series [14] was 21% throughout. Further, in series [4], the Vd amounted to 2.1 L/kg. Further, the half-life in [7] was above 12 h. For the same compound, in [16], the inhibition result was “Active”. Also, the “inhibition (INH)” value on Cytochrome P450 2D6 and against Cytochrome P450 1A2 was “Not Active” throughout. Besides, the result in [19] was inactive. In series [21], this compound had a clearance of 5.5 mL/min/kg.

As a reminder, the IC50 is the concentration at which inhibition is half-maximal. As usually defined, the inhibition is the change of the read-out against control, counted positive when it falls. A word on the bioavailability: it is the share of a dose that reaches the circulation, judged against a reference dose that is usually intravenous. Read a low bioavailability as little systemic uptake. In general, half-life refers to the time in which the quantity being followed falls by half. Low values mean rapid decline, high ones slow decline. Broadly, the clearance is the volume of plasma or blood freed of the substance per unit of time. Read a low clearance as a low capacity for elimination.
